Experimental data of several laboratories.
Compare with care: the assays were run in different laboratories.
Target: Serine/threonine-protein kinase mTOR (MTOR, Homo sapiens, UniProt P42345)

CN(C)CC#Cc1ccc(OCCCc2sc(N3CCc4cccc(C(=O)Nc5nc6ccccc6s5)c4C3)nc2C(=O)O)c(F)c1 — remaining binding (cell-free assay, competition with immobilised ligand; 1 µM): 100%
CNC(=O)[C@@H]1CC[C@@H](n2c(-c3ccc4cnccc4c3)nc3ccc(C(=O)NCc4cccc(C(N)=O)c4)cc32)C1 — remaining binding (binding, competition with immobilised ligand; 1 µM): 66%
CNC(=O)Nc1ccc2c(c1)CC[C@@]21OC(=O)N(CC(=O)N(Cc2ccc(F)cc2)[C@@H](C)C(F)(F)F)C1=O — remaining binding (cell-free assay, competition with immobilised ligand; 1 µM): 92%
Nc1ncc2c(n1)-c1c([nH]c3ccc(C#CC4CC4)cc13)CCCC2 — remaining binding (binding, competition with immobilised ligand; 1 µM): 100%
CCC(=O)N[C@H]1CC[C@@H](C(=O)N(C)c2ccc(-c3nc4ccccc4o3)cc2)C1 — remaining binding (cell-free assay, competition with immobilised ligand; 1 µM): 92%
COc1ccnn2ncc(-c3ccnc(N(C)C)n3)c12 — remaining binding (binding; 1 µM): 95%
CCN1CCN(Cc2ccc(C(=O)Nc3ccc(C)c(Oc4ccc5c(c4)CC(=O)N5)c3)cc2C(F)(F)F)CC1 — remaining binding (binding, competition with immobilised ligand; 1 µM): 100%
O=C(Nc1c[nH]nc1C(=O)NC1CCNCC1)c1cc(F)cc(F)c1 — remaining binding (binding, competition with immobilised ligand; 1 µM): 100%
c1cncc(-c2cccc(Nc3nccc(NC4CCCCC4)n3)c2)c1 — remaining binding (binding, competition with immobilised ligand; 10 µM): 94%
O=C(NCc1ncc(C(F)(F)F)cc1Cl)c1ccc2c(c1)C1(CCS(=O)(=O)CC1)[C@@H](C1CC1)N2S(=O)(=O)c1ccc(F)cc1 — remaining binding (cell-free assay, competition with immobilised ligand; 1 µM): 92%
C[C@H]1CCN(c2nccc(-c3cnn4ncccc34)n2)C1 — remaining binding (binding; 1 µM): 100%
O=C(c1ccc(Nc2nccc(-c3cc4ccccc4s3)n2)cc1)N1CCC(N2CCCC2)CC1 — remaining binding (binding, competition with immobilised ligand; 1 µM): 100%
CN(C)c1nccc(-c2cnc3ncccn23)n1 — remaining binding (binding; 1 µM): 79%
O=C(c1ccc(Nc2ncc(Cl)c(-c3cc4ccccc4s3)n2)cc1)N1CCC(N2CCCC2)CC1 — remaining binding (binding, competition with immobilised ligand; 1 µM): 80%
CN(C)c1nccc(-c2cnn3ncccc23)n1 — remaining binding (binding; 1 µM): 100%
O=C(NCCCN1CCOCC1)c1ccc(Nc2nccc(-c3cc4ccccc4s3)n2)cc1 — remaining binding (binding, competition with immobilised ligand; 1 µM): 75%
CN(CCCC(F)(F)F)c1nccc(-c2cnn3ncccc23)n1 — remaining binding (binding; 1 µM): 95%
CN1CCN(c2cnc3c(C4CCN(C(=O)c5ccc(OC(F)(F)F)cc5N)CC4)ncnc3c2)CC1 — remaining binding (cell-free assay, competition with immobilised ligand; 1 µM): 78%
F[C@@H]1CCN(c2nccc(-c3cnn4ncccc34)n2)C1 — remaining binding (binding; 1 µM): 77%
c1ccc(N2CCN(Cc3nc4ccccc4[nH]3)CC2)nc1 — remaining binding (cell-free assay, competition with immobilised ligand; 1 µM): 100%
